Several values for one entry are separate records, joined by “and”; a condition that tells them apart may be missing. Identical values can stand only once.
Columns and labels:
[1] = system: inositol 1,4,5-trisphosphate-mediated Ca^2+ release; test: inositol 1,4,5-trisphosphate-mediated Ca2+ release in sea urchin egg homogenate; assay type: biochemical, Lytechinus pictus; settings: read-out: EC50, Ca2+ release
Procedure, shortened: (§1)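 Lytechinus pictus egg homogenate with the Ca2+ dye fluo-3 and ATP. Second messenger added and Ca2+ release followed as fluo-3 fluorescence (RFU), in a plate reader (2-4 replicates) or a fluorimeter.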

[2] = system: NAADP-mediated Ca^2+ release; test: NAADP-mediated Ca2+ release bioassay in sea urchin egg homogenate; assay type: biochemical, Lytechinus pictus; settings: for Ca2+ release induced by the compound itself in the bioassay: compound at 125 μM
[3] = solubility in 25% dimethylsulfoxide or 25% dimethylformamide; assay type: physicochemical
[4] = system: cyclic ADP-ribose-mediated Ca^2+ release; test: cyclic ADP-ribose-mediated Ca2+ release in sea urchin egg homogenate; assay type: biochemical, Lytechinus pictus; settings: read-out: EC50, Ca2+ release
Procedure, shortened: as §1

[5] = system: voltage-gated Ca^2+ channels; test: KCl depolarization-induced Ca2+ transient in islets; assay type: cell-based, mouse; settings: 100 μM compound; glucose 10 mM, diazoxide 100 μM, KCl 45 mM
Procedure, shortened: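 Pancreatic beta cells loaded with fura-PE3 acetoxymethyl ester for Ca2+ imaging. Cells were held in glucose and diazoxide, then depolarized with KCl with or without test compound in the bath. Data given as mean ± standard error of the mean and compared by one-tailed t-tests.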

[6] = system: mitochondrial metabolism (NAD(P)H); test: glucose-induced NAD; assay type: cell-based, mouse; settings: 100 μM compound
Procedure, shortened: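 Islets of Langerhans were pre-incubated 60 min at 37°C in control medium containing 3 mM glucose. NAD(P)H autofluorescence was recorded at 360 nm excitation and >470 nm emission. Changes were expressed as percent of basal values within the same islet.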

intact sea urchin eggs = test: NAADP-induced Ca2+ release in intact sea urchin eggs; assay type: cell-based; settings: 100 μM compound in artificial seawater; NAADP microinjected
[7] = system: glucose-induced Ca^2+ increases in mouse pancreatic islets; test: glucose-induced Ca2+ signaling in isolated pancreatic islets; assay type: cell-based; settings: isolated mouse islet, glucose 10 mM, compound 100 μM
[8] = system: mouse pancreatic beta cells; test: NAADP-mediated Ca2+ spiking in patch-clamped pancreatic beta cells; assay type: cell-based; settings: pre-incubation with 125 μM in bathing solution; NAADP 50 nM via patch pipette
Procedure, shortened: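 Whole-cell patch clamp at room temperature. Borosilicate pipettes were 3–5 MΩ and the holding potential was −70 mV. Test compound was pre-incubated in the bath. Read-out was Ca2+-dependent current traces.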

[9] = system: sea urchin egg binding protein (NAADP receptor); test: [32P]NAADP radioligand displacement binding assay, sea urchin egg homogenate; set-up: species or system Lytechinus pictus

In the case of FC(F)(F)c1cccc(N2CCN(Cn3nc(COc4ccccc4)n(-c4ccccc4)c3=S)CC2)c1 [Ned-16], the “Ca2+ release induced by the compound itself in the bioassay” value [2] is reported as “induced irreversible Ca^2+ release”.

For “nicotinic acid adenine dinucleotide phosphate [NAADP, reference compound]”, the EC50 ([2]; read-out: EC50, Ca2+ release, sea urchin egg homogenate) was 35 nM and 30 to 50 nM.

For CCC(=O)N1N=C(c2ccc(C3=NN(C(=O)CC)[C@H](c4cccc(OC)c4OC)C3)cc2)C[C@H]1c1cccc(OC)c1OC [Nrd-11], the solubility [3] was “sparingly soluble”.

N=c1c2ncn3c2ncn1[C@@H]1O[C@H](COP(=O)(O)OP(=O)(O)OC[C@H]2O[C@@H]3[C@H](O)[C@@H]2O)[C@@H](O)[C@H]1O [cADPR, cyclic ADP-ribose] showed an EC50 [4] of 300 nM.

For C=C1NN(c2nc(-c3cccc([N+](=O)[O-])c3)cs2)C(=O)/C1=N/Nc1ccc(Cl)cc1C(=O)c1ccccc1 [Nrd-7], the solubility [3] was “sparingly soluble”.

In the case of COc1ccc2[nH]c(C(=O)O)c(CCNC(=O)CO/N=C3/C=C[C@@]4(C)C(=C3)CC[C@@H]3[C@H]4CC[C@]4(C)[C@H]3CC[C@]4(C)O)c2c1 [Nrd-10], the “Ca2+ release induced by the compound itself in the bioassay” value [2] is reported as “induced irreversible Ca^2+ release”.

With COc1ccc(C2N[C@H](C(=O)O)Cc3c2[nH]c2ccccc32)cc1CN1CCN(c2ccccc2F)CC1 (stereo partly shown) [Ned-19] the “KCl depolarization-induced Ca2+ transient” value [5] was “unaltered”, the “glucose-induced increase in NADH and NADPH fluorescence” value [6] was “still occurred” and the “NAADP-induced Ca2+ increase in intact sea urchin eggs” value (intact sea urchin eggs) was “failed to elicit a Ca^2+ increase”. For the same compound, the “Hill coefficient, inhibition of NAADP-mediated Ca2+ release” value ([2]; commercial Ned-19) was −0.6, the “effect on NAADP concentration-response curve” value ([2]; constant presence of 125 μM compound (figure legend: 100 μM)) was “reduced the maximum release and shifted the EC50 to the right” and the “effect on glucose-induced Ca2+ signal” value [7] was “reduced the amplitude of the oscillations and reduced the elevated plateau to the nonstimulated level”. The “NAADP-mediated Ca2+ spiking” value [8] was “blocked NAADP-mediated Ca^2+ spiking”, the “dissociation from the NAADP receptor (recovery of [32P]NAADP binding)” value ([9]; Ned-19 10 μM, after 5 days of incubation) was “only about half the bound Ned-19 dissociates” and the “Hill coefficient, [32P]NAADP binding competition” value ([9]; commercial Ned-19) was −2.3.
